Results published in ChEMBL document CHEMBL3098016, “Biphenyl derivatives incorporating urea unit as novel VEGFR-2 inhibitors: design, synthesis and biological evaluation” (Bioorg Med Chem, 2014).

Legend:
[1] = Antiproliferative activity against human SH-SY5Y cells after 48 hrs by MTT assay
[2] = test system: LoVo; assay: Antiproliferative activity against human LoVo cells after 48 hrs by MTT assay
[3] = Antiproliferative activity against human SGC7901 cells after 48 hrs by MTT assay; conditions: SGC-7901, 48 h
[4] = test system: MDA-MB-231; assay: Antiproliferative activity against human MDA-MB-231 cells after 48 hrs by MTT assay; assay type: functional, cell-based; conditions: MDA-MB-231, 48 h
Procedure, shortened: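 Cells in exponential growth plated at 1 × 10⁴ cells/well and incubated 24 h at 37 °C. Compounds were then added at various concentrations for 48 h. MTT (5 mg/mL) was added, followed by 4 h at 37 °C. Supernatant was removed and formazan dissolved in DMSO, with absorbance read at 490 nm. IC50 in µM.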

[5] = test system: K562; assay: Antiproliferative activity against human K562 cells after 48 hrs by MTT assay; conditions: K562, 48 h
[6] = molecular target: Vascular endothelial growth factor receptor 2 (Homo sapiens, UniProt P35968); assay: Inhibition of VEGFR2 (unknown origin) after 30 mins by HTRF assay
Chain of Vascular endothelial growth factor receptor 2 (P35968 whole entry): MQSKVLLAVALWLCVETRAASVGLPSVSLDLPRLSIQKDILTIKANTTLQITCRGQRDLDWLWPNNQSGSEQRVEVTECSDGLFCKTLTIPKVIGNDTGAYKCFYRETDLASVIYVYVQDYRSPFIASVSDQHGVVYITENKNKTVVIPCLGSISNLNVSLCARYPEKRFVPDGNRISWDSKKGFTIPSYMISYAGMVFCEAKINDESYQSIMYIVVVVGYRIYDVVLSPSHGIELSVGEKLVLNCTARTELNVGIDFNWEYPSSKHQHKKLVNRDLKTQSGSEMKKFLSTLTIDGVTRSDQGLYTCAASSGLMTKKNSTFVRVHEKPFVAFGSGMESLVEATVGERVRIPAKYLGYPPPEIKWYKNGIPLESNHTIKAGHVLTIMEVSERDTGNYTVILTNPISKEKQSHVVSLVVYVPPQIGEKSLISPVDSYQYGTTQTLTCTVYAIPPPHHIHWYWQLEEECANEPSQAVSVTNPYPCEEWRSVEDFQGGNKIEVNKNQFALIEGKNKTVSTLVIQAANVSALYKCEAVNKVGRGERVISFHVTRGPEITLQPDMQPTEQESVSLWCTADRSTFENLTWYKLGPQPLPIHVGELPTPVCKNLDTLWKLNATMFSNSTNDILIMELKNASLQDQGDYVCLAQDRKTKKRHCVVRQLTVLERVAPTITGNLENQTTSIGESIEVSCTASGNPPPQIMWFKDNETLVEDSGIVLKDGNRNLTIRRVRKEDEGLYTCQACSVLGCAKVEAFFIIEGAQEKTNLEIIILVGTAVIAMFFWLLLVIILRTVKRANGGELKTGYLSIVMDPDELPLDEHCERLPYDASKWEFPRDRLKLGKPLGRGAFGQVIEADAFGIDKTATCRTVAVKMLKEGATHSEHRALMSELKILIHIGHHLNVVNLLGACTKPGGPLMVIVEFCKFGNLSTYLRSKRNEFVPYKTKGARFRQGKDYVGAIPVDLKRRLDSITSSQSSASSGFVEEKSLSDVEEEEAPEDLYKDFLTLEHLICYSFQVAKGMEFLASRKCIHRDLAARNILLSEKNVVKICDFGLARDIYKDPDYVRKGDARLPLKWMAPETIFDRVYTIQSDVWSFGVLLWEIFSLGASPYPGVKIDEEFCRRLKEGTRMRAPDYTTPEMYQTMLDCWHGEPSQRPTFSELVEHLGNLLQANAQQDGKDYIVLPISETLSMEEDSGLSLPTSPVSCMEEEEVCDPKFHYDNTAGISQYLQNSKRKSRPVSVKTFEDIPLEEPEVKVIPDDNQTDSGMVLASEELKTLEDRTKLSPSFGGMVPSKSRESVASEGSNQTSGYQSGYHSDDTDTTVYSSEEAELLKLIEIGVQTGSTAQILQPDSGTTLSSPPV

Question: For CNC(=O)c1cc(Oc2ccc(NC(=O)Nc3ccc(Cl)c(C(F)(F)F)c3)cc2)ccn1 [SORAFENIB], which IC50 [1] is on record?
Answer: 5.73 µM

Question: And the IC50 [2]?
Answer: 6.56 µM

Question: What about the IC50 [3] of the same compound?
Answer: 101 µM

Question: And the IC50 [4]?
Answer: 35 µM

Question: And the IC50 [5]?
Answer: 0.86 µM

Question: With COc1cc(-c2cc(NC(=O)Nc3ccc(OCCN(C)C)cc3C)cc(OC)c2OC)ccc1C(C)=O as the compound, how does the IC50 [6] read?
Answer: > 0.3 µM

Question: With COc1cc(-c2cc(NC(=O)Nc3ccc(OCCN(C)C)cc3)cc(OC)c2OC)ccc1C(C)=O as the compound, how does the IC50 [6] read?
Answer: > 0.3 µM

Question: For COc1cc(-c2cc(NC(=O)Nc3cc(OCCN4CCCCC4)ccc3C)cc(OC)c2OC)ccc1C(C)=O, which IC50 [6] is on record?
Answer: > 0.3 µM

Question: With CCN(CC)CCOc1ccc(NC(=O)Nc2cc(OC)c(OC)c(-c3ccc(C(C)=O)c(OC)c3)c2)cc1 as the compound, how does the IC50 [6] read?
Answer: > 0.3 µM

Question: Which IC50 [1] does the source give for COc1cc(-c2cc(NC(=O)Nc3ccc(OCCCN4CCOCC4)cc3)cc(OC)c2OC)ccc1C(C)=O here?
Answer: 10.4 µM

Question: What about the IC50 [2] of the same compound?
Answer: 11.1 µM

Question: What about the IC50 [3] of the same compound?
Answer: 80.9 µM

Question: What about the IC50 [5] of the same compound?
Answer: 2.23 µM

Question: Which IC50 [6] does the source give for CCN(CC)CCOc1ccc(NC(=O)Nc2cc(OC)c(OC)c(-c3ccc(/C(C)=N/O)c(OC)c3)c2)c(C)c1 here?
Answer: > 0.3 µM

Question: With COc1cc(-c2cc(NC(=O)Nc3ccc(OCCN4CCOCC4)cc3)cc(OC)c2OC)ccc1C(C)=O as the compound, how does the IC50 [6] read?
Answer: > 0.3 µM
